In ChEMBL document CHEMBL1126599, “Specific sequestering agents for the actinides. 21. Synthesis and initial biological testing of octadentate mixed catecholate-hydroxypyridinonate ligands” (J Med Chem, 1993):

Tests used:
Mus musculus [1] = test: Percent of injected 238-Plutonium(IV) in mice kidneys at 24 hr (orally administered); type: ADME, organism-based, Kidney; conditions: in vivo, po
Outline: (§1)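 Mice were fasted 18 h and given plutonium(IV)-238 citrate iv. At 3 min, ligand at 30 μmol kg-1 in 0.14 M NaCl was given by gastric intubation, with a little food at 4 h. Urine (0–4 h, 4–24 h) and feces were collected per five-mouse group in a metabolic cage. Mice were killed at 24 h. Tissue and GI Pu was expressed as % injected dose, normalized to 100% recovery. Kidneys and excreta were pooled per group. Fasted controls were included.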

[2] = Removal of 238-Plutonium(IV) in gastrointestinal (GI) contents at 24 hr (orally administered); type: ADME; conditions: po; outline: as §1
[3] = Removal of 238-Plutonium(IV) in urine 0-4 h (orally administered); type: ADME; conditions: po; outline: as §1
Mus musculus [4] = species: Mus musculus; test: Percent of injected 238-Plutonium(IV) in mice whole body at 24 h; type: ADME, organism-based; conditions: in vivo
Outline: (§2)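 Mice received plutonium(IV)-238 citrate iv. At 1 h, normally fed mice got ligand at 30 μmol kg-1 in 0.14 M NaCl by ip injection, then water only. Each five-mouse group was housed in one metabolic cage to collect urine and feces. Mice were killed at 24 h. Pu was expressed as % of injected dose, normalized to 100% recovery. Kidneys and excreta were pooled per group. Saline-injected controls were killed at 24 h.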

[5] = Removal of 238-Plutonium(IV) in urine after 4-24 h; type: ADME, tissue-based; outline: as §2
[6] = Removal of 238-Plutonium(IV) in feces at 24 h; type: ADME; outline: as §2
Mus musculus [7] = test: Percent of injected 238-Plutonium(IV) in mice soft tissue at 24 hr (orally administered); type: ADME, organism-based; conditions: in vivo, po; outline: as §1
Mus musculus [8] = test: Percent of injected 238-Plutonium(IV) in mice liver at 24 hr (orally administered); type: ADME, organism-based; conditions: in vivo, po; outline: as §1
Mus musculus [9] = species: Mus musculus; test: Percent of injected 238-Plutonium(IV) in mice liver at 24 h; type: ADME, organism-based; conditions: in vivo; outline: as §2
[10] = Removal of 238-Plutonium(IV) in urine 4-24 hr (orally administered); type: ADME; conditions: po; outline: as §1
[11] = Removal of 238-Plutonium(IV) in gastrointestinal (GI) contents at 24 h; type: ADME; outline: as §2
Mus musculus [12] = test: Percent of injected 238-Plutonium(IV) in mice skeleton at 24 hr (orally administered); type: ADME, organism-based; conditions: in vivo, po; outline: as §1
Mus musculus [13] = test: Percent of injected 238-Plutonium(IV) in mice whole body at 24 hr (orally administered); type: ADME, organism-based; conditions: in vivo, po; outline: as §1
Mus musculus [14] = species: Mus musculus; test: Percent of injected 238-Plutonium(IV) in mice kidneys at 24 h; type: ADME, organism-based, Kidney; conditions: in vivo; outline: as §2
[15] = Removal of 238-Plutonium(IV) in urine after 0-4 h; type: ADME, tissue-based; outline: as §2
Mus musculus [16] = species: Mus musculus; test: Percent of injected 238-Plutonium(IV) in mice skeleton at 24 h; type: ADME, organism-based; conditions: in vivo; outline: as §2
[17] = Removal of 238-Plutonium(IV) in feces at 24 hr (orally administered); type: ADME; conditions: po; outline: as §1
Mus musculus [18] = species: Mus musculus; test: Percent of injected 238-Plutonium(IV) in mice soft tissue at 24 h; type: ADME, organism-based; conditions: in vivo; outline: as §2
[19] = Removal of 238-Plutonium(IV) in urine after 0-24 hr (orally administered); type: ADME, tissue-based; conditions: po; in the assay text read “4-24 hr” for “0-24 hr”; outline: as §1
[20] = Removal of 238-Plutonium(IV) in urine after 0-4 hr (orally administered); type: ADME, tissue-based; conditions: po; outline: as §1
Mus musculus [21] = test: Percent of injected 238-Plutonium(IV) in mice kidney at 24 hr (orally administered); type: ADME, organism-based; conditions: in vivo, po; outline: as §1
[22] = Removal of 238-Plutonium(IV) in urine after 4-24 hr (orally administered); type: ADME, tissue-based; conditions: po; outline: as §1
[23] = Removal of 238-Plutonium(IV) in urine at 4-24 hr (orally administered); type: ADME, tissue-based; conditions: po; outline: as §1
[24] = Removal of 238-Plutonium(IV) in urine at 0-4 hr (orally administered); type: ADME, tissue-based; conditions: po; outline: as §1
[25] = Removal of 238-Plutonium(IV) in urine after 0-24 h; type: ADME, tissue-based; outline: as §2

ID (Mus musculus [1]) | ID [2] | ID (Mus musculus [4]) | ID [5] | ID [6] | ID (Mus musculus [7]) | ID (Mus musculus [8]) | ID (Mus musculus [9]) | ID [11] | ID (Mus musculus [12]) | ID (Mus musculus [13]) | ID (Mus musculus [14]) | ID [15] | ID (Mus musculus [16]) | ID [17] | ID (Mus musculus [18]) | ID [20] | Structure (SMILES) | other results
3.3% | 1.9% | 37% | 4.1% | 31% | 4.7% | 35% | 21% | 20% | 26% | 68% | 2% | 7.9% | 12% | 13% | 2.4% |  | O=C(NCCCN(CCCCN(CCCNC(=O)c1cccc(O)c1O)C(=O)c1cccc(=O)n1O)C(=O)c1cccc(=O)n1O)c1cccc(O)c1O | ID [3]: 12%; ID [10]: 4%
 |  | 35% | 4% | 0.4% |  |  | 25% | 2.9% |  |  | 0.9% | 58% | 6.7% |  | 2.8% |  | O=C(NCCCN(CCCCN(CCCNC(=O)c1cc(S(=O)(=O)O)cc(O)c1O)C(=O)c1cc(S(=O)(=O)O)cc(O)c1O)C(=O)c1cc(S(=O)(=O)O)cc(O)c1O)c1cc(S(=O)(=O)O)cc(O)c1O | 
3% | 1.8% | 33% | 3.1% | 43% | 4.5% | 43% | 12% | 12% | 30% | 82% | 3.1% | 9.1% | 13% | 4.5% | 4% | 8.3% | O=C(NCCCN(CCCCN(CCCNC(=O)c1cccc(O)c1O)C(=O)c1cccc(=O)n1O)C(=O)c1cccc(O)c1O)c1cccc(O)c1O | ID [19]: 2.3%
 | 1.4% | 18% | 2% | 21% | 1.3% | 11% | 8.9% | 36% | 12% | 24% | 0.2% | 23% | 7.5% | 50% | 1.6% | 23% | O=C(NCCCN(CCCCN(CCCNC(=O)c1cccc(=O)n1O)C(=O)c1cccc(=O)n1O)C(=O)c1cccc(=O)n1O)c1cccc(=O)n1O | ID (Mus musculus [21]): 0.1%; ID [22]: 2.7%
1.5% | 1% | 29% | 4.6% | 4.8% | 3.9% | 19% | 11% | 12% | 32% | 56% | 2.6% | 44% | 11% | 3.3% | 4.8% |  | O=C(O)c1ccc(C(=O)NCCCN(CCCCN(CCCNC(=O)c2ccc(C(=O)O)c(O)c2O)C(=O)c2ccc(C(=O)O)c(O)c2O)C(=O)c2ccc(C(=O)O)c(O)c2O)c(O)c1O | ID [23]: 9.5%; ID [24]: 30%
 |  | 53% |  | 28% |  |  | 26% | 8.6% |  |  | 4.3% |  | 18% |  | 5.1% |  | O=C(NCCCN(CCCCN(CCCNC(=O)c1cccc(O)c1O)C(=O)c1cccc(O)c1O)C(=O)c1cccc(O)c1O)c1cccc(O)c1O | ID [25]: 9.4%
